From ChEMBL document CHEMBL5647697, “Akt inhibition synergizes with polycomb repressive complex 2 inhibition in the treatment of multiple myeloma” (2019)
The source made the active and inactive calls. The calls are words filed in the database; no cut-off is given here.

Key:
[1] = test system: NCI-H929; test: Cytotoxicity against human NCI-H929 cells assessed as reduction in cell viability at 0.3125 to 10 micromol/L after 48 hrs by MTS assay; type: functional, cell-based; settings: dose 0.3125-10 µmol/L
Procedure, shortened: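 Seven myeloma lines (MM.1S, H929, OPM2/BTZ among them) exposed to TAS-117 at increasing concentrations up to 10 μmol/L for 48 h. Viability read by MTS against an untreated control; mean ± SD of triplicates.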

[2] = test system: OPM-2/BTZ; test: Downregulation of CDK1 protein expression in human OPM-2/BTZ cells incubated at 0.3 to 3 micromol/L for 48 hrs by Western blot analysis; type: functional, cell-based; settings: dose 0.3-3 µmol/L
[3] = target: Serine/threonine-protein kinase AKT (Homo sapiens) (UniProt P31751+Q9Y243+P31749); test: Inhibition of Akt phosphorylation in human MM1.S cells at 0.3 to 5 micromol/L for 6 to 48 hrs by Western blot analysis; type: cell-based; settings: dose 0.3-5 µmol/L, time 6-48 hrs
Chain of Serine/threonine-protein kinase AKT (Homo sapiens) (P31749 whole entry, looked up): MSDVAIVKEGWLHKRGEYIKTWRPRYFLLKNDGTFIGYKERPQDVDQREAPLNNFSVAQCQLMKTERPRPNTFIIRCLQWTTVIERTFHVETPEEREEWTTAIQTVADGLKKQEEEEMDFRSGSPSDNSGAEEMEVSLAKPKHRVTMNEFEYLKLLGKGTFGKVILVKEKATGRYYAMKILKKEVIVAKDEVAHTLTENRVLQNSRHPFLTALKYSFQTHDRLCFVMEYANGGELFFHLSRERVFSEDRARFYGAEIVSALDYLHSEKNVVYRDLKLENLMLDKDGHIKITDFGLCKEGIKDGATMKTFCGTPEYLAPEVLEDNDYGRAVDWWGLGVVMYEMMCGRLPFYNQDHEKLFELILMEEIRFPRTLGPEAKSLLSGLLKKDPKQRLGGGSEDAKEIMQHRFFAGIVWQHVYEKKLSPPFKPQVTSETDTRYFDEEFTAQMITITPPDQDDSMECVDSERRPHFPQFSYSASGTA
Chain of Serine/threonine-protein kinase AKT (Homo sapiens) (P31751 whole entry, looked up): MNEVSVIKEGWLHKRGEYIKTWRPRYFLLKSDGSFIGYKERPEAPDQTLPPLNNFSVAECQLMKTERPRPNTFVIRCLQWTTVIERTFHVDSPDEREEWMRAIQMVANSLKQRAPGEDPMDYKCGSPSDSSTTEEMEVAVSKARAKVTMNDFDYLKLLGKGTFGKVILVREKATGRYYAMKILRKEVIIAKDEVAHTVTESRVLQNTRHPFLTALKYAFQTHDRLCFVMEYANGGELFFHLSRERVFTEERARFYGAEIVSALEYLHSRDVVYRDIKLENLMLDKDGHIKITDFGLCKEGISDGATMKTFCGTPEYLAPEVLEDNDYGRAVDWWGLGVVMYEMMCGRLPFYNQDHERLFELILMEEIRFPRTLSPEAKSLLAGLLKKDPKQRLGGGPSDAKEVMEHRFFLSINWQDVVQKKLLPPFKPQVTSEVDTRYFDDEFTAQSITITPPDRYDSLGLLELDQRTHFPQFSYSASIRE
Chain of Serine/threonine-protein kinase AKT (Homo sapiens) (Q9Y243 whole entry, looked up): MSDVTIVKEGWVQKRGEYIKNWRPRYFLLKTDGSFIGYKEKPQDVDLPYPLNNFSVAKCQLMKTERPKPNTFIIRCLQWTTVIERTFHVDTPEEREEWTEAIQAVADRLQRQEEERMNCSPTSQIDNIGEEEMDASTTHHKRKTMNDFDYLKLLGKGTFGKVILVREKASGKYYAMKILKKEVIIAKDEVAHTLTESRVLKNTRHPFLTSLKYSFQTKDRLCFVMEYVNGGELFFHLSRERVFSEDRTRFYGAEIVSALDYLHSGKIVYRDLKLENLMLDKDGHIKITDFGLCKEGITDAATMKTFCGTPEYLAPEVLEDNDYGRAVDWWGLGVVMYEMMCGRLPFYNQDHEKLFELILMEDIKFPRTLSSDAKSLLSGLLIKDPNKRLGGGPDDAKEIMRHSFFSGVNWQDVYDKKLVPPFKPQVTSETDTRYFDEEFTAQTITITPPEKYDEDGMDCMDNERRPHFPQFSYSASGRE
Procedure, shortened: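 MM.1S and H929 cells were treated with graded doses for 48 h, or with 5 μmol/L for the stated times. Lysates were immunoblotted, with GAPDH, total Akt and H3 as loading controls.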

[4] = test system: NCI-H929; test: Downregulation of CDK2 protein expression in human NCI-H929 cells incubated at 0.3 to 3 micromol/L for 48 hrs by Western blot analysis; type: functional, cell-based; settings: dose 0.3-3 µmol/L
Procedure, shortened: (§1)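 MM.1S and H929 cells given TAS-117 at the indicated doses for 48 h. Protein levels assessed by immunoblot.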

[5] = test system: MM1.S; test: Downregulation of E2F1 mRNA expression in human MM1.S cells incubated at 0.3 to 3 micromol/L for 24 hrs by qRT-PCR analysis; type: functional, cell-based; settings: dose 0.3-3 µmol/L
Procedure, shortened: (§2)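 MM.1S and H929 cells given TAS-117 at the indicated doses for 24 h. mRNA measured by RT-qPCR, fold change after normalization to GAPDH; SD of triplicates; significance versus untreated control.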

[6] = test system: NCI-H929; test: Downregulation of E2F2 mRNA expression in human NCI-H929 cells incubated at 0.3 to 3 micromol/L for 24 hrs by qRT-PCR analysis; type: functional, cell-based; settings: dose 0.3-3 µmol/L; procedure, shortened: as §2
[7] = test system: MM1.S; test: Downregulation of cyclin D1 protein expression in human MM1.S cells incubated at 0.3 to 3 micromol/L for 48 hrs by Western blot analysis; type: functional, cell-based; settings: dose 0.3-3 µmol/L; procedure, shortened: as §1
[8] = test system: MM1.S; test: Synergistic activity against human MM.1S cells assessed as combination index […] in presence of 1.25 uM UNC1999 […] at 0.25 uM incubated for 48 hrs by MTT assay; type: functional
Procedure, shortened: (§3)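 Cells were exposed to the EZH2/EZH1 inhibitor (UNC1999 or GSK126) for 72 h in total, with the Akt inhibitor added for the last 48 h. Viability was read by MTS assay relative to untreated control cells, in triplicate. The combination index for each dose pair came from isobologram analysis.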

[9] = test system: MM1.S; test: Synergistic activity against human MM.1S cells assessed as combination index […] at 0.25 uM incubated for 48 hrs by MTT assay; type: functional; procedure, shortened: as §3
[10] = test system: MM1.S; test: Synergistic activity against human MM.1S cells assessed as combination index […] at 0.125 uM incubated for 48 hrs by […]; type: functional; procedure, shortened: as §3
[11] = test system: NCI-H929; test: Synergistic activity against human NCI-H929 cells assessed as combination index […] in presence of 5 uM GSK126 […] compound addition at 0.5 uM incubated for 48 hrs by […]; type: functional; procedure, shortened: as §3
[12] = test system: OPM-2/BTZ; test: Synergistic activity against human OPM-2/BTZ cells assessed as combination index preincubated in presence of 2.5 uM UNC1999 for 72 hrs followed by compound addition at 0.5 uM incubated for 48 hrs by MTT assay; type: functional
[13] = test system: OPM-2/BTZ; test: Synergistic activity against human OPM-2/BTZ cells assessed as combination index preincubated in presence of 1.25 uM GSK126 for 72 hrs followed by compound addition at 1 uM incubated for 48 hrs by MTT assay; type: functional
[14] = test system: OPM-2/BTZ; test: Synergistic activity against human OPM-2/BTZ cells assessed as combination index preincubated in presence of 5 uM GSK126 for 72 hrs followed by compound addition at 1 uM incubated for 48 hrs by MTT assay; type: functional
[15] = test system: OPM-2; test: Synergistic activity against human OPM-2 cells assessed as combination index preincubated in presence of 5 uM GSK126 for 72 hrs followed by compound addition at 5 uM incubated for 48 hrs by MTT assay; type: functional
[16] = test system: MM1.S; test: Induction of apoptosis in human MM1.S cells assessed as necrotic cells preincubated in presence of 5 micromol/L UNC1999 for 48 hrs followed by compound addition at 2 micromol/L incubated for 12 hrs by annexin V/PI staining based flow cytometry (reference value: 0.17%); type: functional; settings: dose 2 µmol/L, at 2 µM
[17] = test system: MM1.S; test: Upregulation of EZH1 mRNA expression in human MM1.S cells transduced with EZH1 at 0.3 micromol/L after 24 hrs by qRT-PCR analysis relative to control; type: functional, cell-based; settings: dose 0.3 µmol/L
Procedure, shortened: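 MM.1S cells were transduced with lentiviral shRNA against EZH1 or luciferase (shLuc control). Cells were then given graded TAS-117 for 24 h. EZH1 mRNA was measured by qRT-PCR and normalized to GAPDH.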

[18] = test system: MM1.S; test: Downregulation of H3K27me3 levels in human MM1.S cells […] at 0.3 micromol/L after 48 hrs by Western blot analysis relative to control; type: functional, cell-based; settings: dose 0.3 µmol/L
Procedure, shortened: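 MM.1S cells transduced with lentiviral shRNA against EZH1 or luciferase, then treated with TAS-117 at the indicated doses for 48 h. H3K27me3 immunoblot with H3 as loading control.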

[19] = test system: MM1.S; test: Upregulation of BIM mRNA expression in human MM1.S cells at 1 micromol/L after 24 hrs by qRT-PCR analysis; type: functional, cell-based; settings: dose 1.0 µmol/L
[20] = test system: MM1.S; test: Upregulation of FOXO3 in human MM1.S cells assessed as enhanced nuclear accumulation at 0.5 micromol/L after 24 hrs by immunofluorescence staining; type: functional, cell-based; settings: dose 0.5 µmol/L
Procedure, shortened: (§4)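 MM.1S and H929 cells were treated with or without 0.5 μmol/L TAS-117 for 24 h. Cells were immunostained with anti-FOXO3. Jurkat cells served as positive control and cells without primary antibody as negative control. Read-out was the average fluorescence intensity of the nuclear FOXO3 fraction versus untreated cells.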

[21] = test system: NCI-H929; test: Upregulation of FOXO3 in human NCI-H929 cells assessed as enhanced nuclear accumulation at 0.5 micromol/L after 24 hrs by immunofluorescence staining; type: functional, cell-based; settings: dose 0.5 µmol/L; procedure, shortened: as §4
[22] = test system: NCI-H929; test: Induction of apoptosis in human NCI-H929 cells assessed as necrotic cells at 2 micromol/L incubated for 12 hrs by annexin V/PI staining based flow cytometry (reference value: 2.61%); type: functional; settings: dose 2 µmol/L, at 2 µM
[23] = test system: NCI-H929; test: Induction of apoptosis in human NCI-H929 cells assessed as late apoptotic cells at 2 micromol/L incubated for 12 hrs by annexin V/PI staining based flow cytometry (reference value: […]%); type: functional; settings: dose 2 µmol/L
[24] = test system: NCI-H929; test: Induction of apoptosis in human NCI-H929 cells assessed as necrotic cells preincubated in presence of 5 micromol/L UNC1999 for 48 hrs followed by compound addition at 2 micromol/L incubated for 12 hrs by annexin V/PI staining based flow cytometry (reference value: 2.61%); type: functional; settings: dose 2 µmol/L, at 2 µM
[25] = test system: NCI-H929; test: Downregulation of E2F1 protein expression in human NCI-H929 cells incubated at 0.3 to 3 micromol/L for 48 hrs by Western blot analysis; settings: dose 0.3-3 µmol/L

For `C[C@]1(O)C[C@@](N)(c2ccc(-c3nc4n(c3-c3ccccc3)COc3ccncc3-4)cc2)C1` [PIFUSERTIB], the Activity [1] was “Active”, the Activity [2] was “Active” and the inhibition [3] was “Active”. The Activity [4] was “Active”, the Activity [5] was “Active” and the Activity [6] was “Active”. For the same molecule, the Activity [7] was “Active”, the CI [8] was 0.251 and the CI [9] was 0.307. The CI [10] was 1.08, the CI [11] was 7.883 and the CI [12] was 0.499. It also gave a CI [13] of 0.923, a CI [14] of 1.274 and a CI [15] of 5.39. The Activity [16] was 1.04%, the Activity [17] was “Active” and the Activity [18] was “Active”. The Activity [19] was “Active”, the Activity [20] was “Active” and the Activity [21] was “Active”. The Activity [22] was 0.35%, the Activity [23] was 3.42% and the Activity [24] was 2.15%. The Activity [25] was “Active”.
